ERAP1 HTS inh – blocks human ERAP1 aminopeptidase activity. inhibition, % at 10.7 µM. 340,000 tested, 0.15% active. recombinant ERAP1, Leu-AMC fluorescence, 60 min. Q9NZ08. AID 652197;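 active means mean replicate inhibition of at least 30%, or all replicates individually reaching that 30% level; inactive means mean below 30% and not every replicate reaching it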;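 further: 0% = neutral control wells and 100% = L-leucinethiol positive control wells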
Target sequence (Q9NZ08 whole entry, looked up): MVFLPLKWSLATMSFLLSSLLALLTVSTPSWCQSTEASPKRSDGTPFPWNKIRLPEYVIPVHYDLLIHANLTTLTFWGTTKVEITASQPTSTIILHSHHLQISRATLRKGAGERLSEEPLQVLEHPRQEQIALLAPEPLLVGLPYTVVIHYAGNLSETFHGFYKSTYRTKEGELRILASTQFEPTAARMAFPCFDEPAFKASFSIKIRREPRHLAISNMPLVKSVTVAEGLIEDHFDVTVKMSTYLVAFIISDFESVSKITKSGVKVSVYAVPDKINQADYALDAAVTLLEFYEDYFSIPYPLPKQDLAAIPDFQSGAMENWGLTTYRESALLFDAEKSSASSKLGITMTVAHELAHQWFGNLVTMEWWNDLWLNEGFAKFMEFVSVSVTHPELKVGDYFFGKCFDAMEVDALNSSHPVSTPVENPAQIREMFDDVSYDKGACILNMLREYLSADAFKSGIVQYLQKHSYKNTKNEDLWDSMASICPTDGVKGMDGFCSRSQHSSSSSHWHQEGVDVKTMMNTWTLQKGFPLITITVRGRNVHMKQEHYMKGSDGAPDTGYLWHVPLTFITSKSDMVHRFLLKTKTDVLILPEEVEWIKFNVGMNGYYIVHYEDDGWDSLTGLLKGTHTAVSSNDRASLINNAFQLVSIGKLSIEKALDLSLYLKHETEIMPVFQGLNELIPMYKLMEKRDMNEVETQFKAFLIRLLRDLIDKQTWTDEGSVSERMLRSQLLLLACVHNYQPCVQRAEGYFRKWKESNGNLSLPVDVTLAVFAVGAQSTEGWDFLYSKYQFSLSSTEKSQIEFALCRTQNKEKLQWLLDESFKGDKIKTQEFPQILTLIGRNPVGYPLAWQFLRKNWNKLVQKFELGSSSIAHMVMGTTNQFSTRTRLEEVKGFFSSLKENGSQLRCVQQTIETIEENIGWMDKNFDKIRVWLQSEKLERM
DENV2 CPE rescue – inhibitors of DENV2 cytopathic effect; CPE inhibition, % at 9.99 µM; AID 651640; 350,000 tested, 1.7% active; DENV2-infected cells, cytopathic effect rescue, plate reader; in the data active means CPE inhibition above about 20%, passing the limit was not always enough; inconclusive means no clear call, values can overlap the other calls; tested in BHK-21 cells;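 further: 0% = median of neutral control wells and 100% = median of positive control wells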
E-sel inducer – induces E-selectin expression in human endothelial cells. P16581. HUVEC E-selectin immunofluorescence imaging; normalized: neutral wells 0, TNF-alpha wells 100. activation, % at 7.58 µM. AID 686992. 260,000 tested, 0.37% active;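 active means mean E-selectin-positive cell signal at least 10% of the positive control, reached in at least 60% of replicates, without over 20% cell loss; inconclusive means no rule given, readout overlaps actives, possibly toxicity-flagged; inactive means the rest, including those meeting only one limit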
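Test system – human umbilical vein endothelial cells (HUVEC), E-selectin induction · Input – 3,000 HUVEC seeded per well · Buffer or medium – EGM-2, gelatin · Compound dosing – single-point compound dose · Detection – immunofluorescence imaging · Measure – percent E-selectin-positive cells · Controls – TNF-alpha high, DMSO low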
CFTR F508del cor – correctors of CFTR F508del function in bronchial epithelial cells. CFBE cells, YFP halide quenching; stimulated with forskolin plus potentiator P3; % fluorescence drop versus neutral controls. 350,000 tested, 0.36% active. AID 720511. activity (quench increase), % at 7.58 µM;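 active means mean added fluorescence quench of at least 8% versus neutral control, with both replicates also reaching 8%; inconclusive means only one of the mean or replicate conditions met; inactive means mean below 8% and not both replicates reaching 8%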;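 further: cells transiently co-express mutant CFTR-F508del with the halide-sensitive YFP; corrector assay measuring rescue of mutant channel to the surface after 24 h compound exposure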
FGF22 binding – FGF22 (human) thermal shift binding. AID 651658. activity (Tm shift, normalised), % at 9.99 µM. 340,000 tested, 1.5% active. recombinant FGF22 thermal shift, SYPRO orange fluorescence; percent of sucrose octasulfate shift, DMSO zero;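 active means mean Tm shift, scaled 0 neutral to 100 positive control, at about 1.3% or above, every replicate too, limit read from the data; inconclusive means no clear call, values can overlap the other calls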
An asterisk follows results filed as active; ? = inconclusive; / = no result given. An excerpt weighted towards active compounds, which were near 3.7% of everything screened.

SMILES	ERAP1 HTS inh	DENV2 CPE rescue	E-sel inducer	CFTR F508del cor	FGF22 binding
COc1ccc(C(C(N)=O)c2ncc(C(F)(F)F)cc2Cl)cc1OC (stereo not drawn)	2.6	-6.5	/	-5.5	43.4*
COC(=O)Cn1c(=NC(=O)c2cc(-c3cccs3)nc3ccccc23)sc2cc(S(N)(=O)=O)ccc21	-0.1	-5.0	-1.2	9.5*	0.2
CN1C(=O)c2cc(NC(=O)Nc3ccccc3)ccc2OC[C@H]2O[C@@H](CC(=O)O)CC[C@H]21	/	/	-0.2	/	/
Cc1occc1C(=O)Nc1cccc(/C=C/C(=O)O)c1	-28.6	/	/	/	/
C=CCC[C@@H](Cc1ccc(F)cc1)C(=O)OCCNC(=O)[C@@H](CC=C)CC(=O)N[C@H](CO)Cc1ccccc1	-0.4	44.2*	-0.1	1.0	0.1
N#Cc1cnn(-c2cccc(Cl)c2)c1N	-1.9	7.9	/	-1.5	43.3*
C/C=C/c1ccc2c(c1)O[C@@H](CN(C)C(=O)Nc1ccccc1)[C@H](C)CN([C@H](C)CO)S2(=O)=O	-1.5	27.7*	0.7	3.3	0.8
COc1ccc(CCN(Cc2nc3ccccc3c(=O)[nH]2)C(=O)C2CC2)cc1	4.7	1.7	/	0.3	43.3*
COc1cc(OC)cc(C(=O)OCC(=O)NC(c2ccccc2)c2ccccc2)c1	2.3	-1.1	-0.4	8.2*	0.1
[C-]#[N+][C@H](O[C@@H]1O[C@H](CO)[C@@H](O)[C@H](O)[C@H]1O)c1ccccc1	-1.6	-0.8	/	-0.6	0.1
C[C@H](CO)N1C[C@H](C)[C@H](CN(C)Cc2ccccc2O)OCc2cn(nn2)CCCC1=O	-1.6	-3.9	-0.3	0.0	-0.2
O=c1[nH]c(CSc2nnnn2-c2ccccc2)nc2ccccc12	-2.4	-10.4	-0.4	-0.2	43.4*
NC(c1csc(NC(=O)Nc2cccc(Cl)c2)n1)C1CCCCC1 (stereo not drawn)	7.8	112.1*	-0.3	-0.3	0.0
COC(=O)[C@]1(Cc2ccccc2)N[C@H](CN(C)C(=O)c2ccc(C)cc2)[C@@H]2C(=O)N(Cc3ccccc3)C(=O)[C@@H]21	1.7	?	0.2	-1.2	0.3
O=Cc1ccc(-c2ccccc2C(=O)O)o1	2.2	-0.1	/	1.1	43.1*
COc1ccc2c3c([nH]c2c1)[C@@H](CO)N(C(=O)Nc1ccc(F)cc1)CC31CN(Cc2ccc(F)cc2)C1	0.3	31.8*	-0.5	1.0	-0.3
Nc1ncn([C@H]2C[C@H](O)[C@@H](CO)O2)c(=O)n1	0.2	-3.4	-0.2	0.6	-0.1
O=C(CCCN1C(=O)/C(=C\c2ccccc2)SC1=S)Nc1ccc(O)cc1C(=O)O	36.0*	-3.9	/	-0.3	/
COc1ccc(CN(C)C[C@H]2OCCCC[C@H](C)Oc3ccc(NC(=O)CCC(F)(F)F)cc3C(=O)N([C@H](C)CO)C[C@H]2C)cc1	9.1	-3.4	0.0	3.4	-0.2
C[C@H](NC(=O)[C@H]1[C@H](CO)[C@H]2Cn3c(cccc3=O)[C@@H]1N2CCC(F)(F)F)c1ccccc1	-2.7	0.2	-0.5	/	0.0
C/C=C/c1ccc2c(c1)O[C@@H](CN(C)C(=O)Nc1cccc(F)c1)[C@H](C)CN([C@H](C)CO)S2(=O)=O	0.5	-2.2	0.2	8.5*	0.2
COc1ccccc1C1C(C#N)=C(N)Oc2c1oc(CO)cc2=O (stereo not drawn)	0.0	-1.9	0.0	-1.3	-0.1
Cc1cc(C)n2nc(C(=O)N3CCN(c4ccc([N+](=O)[O-])cc4)CC3)nc2n1	40.9*	5.2	0.0	-0.5	0.3
CC(=O)[C@@]1(O)Cc2c(O)c3c(c(O)c2[C@H](O[C@H]2C[C@H](N)[C@H](O)[C@H](C)O2)C1)C(=O)c1ccccc1C3=O	/	-12.5	3.2	22.4*	-0.2
COc1ccc(C(=O)C2CCCN(C(=O)c3cccs3)C2)cc1F (stereo not drawn)	-2.5	1.8	-0.2	-0.5	42.7
SMILES	ERAP1 HTS inh	DENV2 CPE rescue	E-sel inducer	CFTR F508del cor	FGF22 binding
Cc1c(O)ccc2cc(S(=O)(=O)c3ccccc3)c(=O)oc12	132.0*	-6.9	-0.1	-1.2	0.1
C[C@@H]1CN([C@@H](C)CO)C(=O)c2cc(NC(=O)Nc3ccc4c(c3)OCO4)ccc2O[C@@H](C)CCCCO[C@H]1CN(C)C(=O)C1CCCCC1	1.2	77.0*	0.0	3.6	0.3
Cc1ccc(S(=O)(=O)N[C@@H]2CC[C@@H](CCNC(=O)C3CCOCC3)O[C@H]2CO)cc1	3.8	21.1*	0.1	-0.1	1.2
CCN(CC)S(=O)(=O)c1cccc(C(=O)c2c(C)cc3ccccn23)c1	-5.1	7.2	/	1.9	43.2*
O=S(=O)(c1cnc(Cl)c(Cl)c1)N1CCc2ccccc21	4.8	56.6*	/	-2.3	-0.2
Cc1ccc(S(=O)(=O)N2C[C@H]3[C@H]4C(=O)N(C)C(=O)[C@H]4CC(=O)[C@H]3[C@@H]2c2ccccc2F)cc1	2.0	-0.8	-0.2	8.4*	-0.1
CCCCCCCC(=O)Nc1cc(C(=O)NCc2ccc(C)cc2)ccc1N1CCC2(CC1)CC(c1ccccc1)=NO2	-0.3	27.3*	/	2.8	-0.1
O=c1c2c(nc3n1CCCCC3)-c1ccccc1CC21CCCC1	-0.5	-3.1	/	-0.4	0.0
C#CCNc1cc(-c2ccccc2)nc2ncnn12	-0.3	?	/	-2.1	43.8*
C[C@@H]1CN([C@@H](C)CO)S(=O)(=O)c2ccc(-c3ccccc3)cc2O[C@H]1CN(C)Cc1cccc(F)c1	-3.9	-7.2	-0.3	0.6	-0.2
CCc1cccc(CC)c1NC(=S)NC(C)c1ccccc1 (stereo not drawn)	0.2	-1.7	/	1.4	43.9*
COc1ccc2c3c([nH]c2c1)[C@@H](CO)N(C(=O)c1cnccn1)CC31CCN(S(C)(=O)=O)CC1	2.5	33.7*	-0.2	1.0	-0.1
CCOc1cc(/C=N/NC(=O)C(N)=O)cc(Br)c1O	-3.4	6.4	/	-0.5	43.3*
Cc1ccc(S(=O)(=O)NNC(=O)C23CCC(CC2)C3)cc1	4.0	-1.4	1.3	-4.1	42.9*
CCCC#Cc1ccc2c(c1)O[C@@H](CN(C)C(=O)C1CC1)[C@H](C)CN([C@H](C)CO)S2(=O)=O	-1.8	2.9	0.6	0.7	0.0
O=C(CNc1n[nH]c(=O)[nH]c1=O)N/N=C/c1ccccc1	3.7	-0.9	/	0.3	0.0
C[C@@H]1CN([C@H](C)CO)C(=O)c2c(c3ccccc3n2C)-c2ccccc2CO[C@H]1CN(C)C(=O)c1ccccc1	-0.6	-1.6	-0.1	1.1	-0.3
C[C@H](CO)N1C[C@H](C)[C@H](CN(C)CC2CCCCC2)Oc2c(NS(=O)(=O)c3cccs3)cccc2C1=O	0.5	0.1	/	-4.4	-0.7
